Measured values taken from ChEMBL document CHEMBL1148625, “3-(1,1-dioxo-2H-(1,2,4)-benzothiadiazin-3-yl)-4-hydroxy-2(1H)-quinolinones, potent inhibitors of hepatitis C virus RNA-dependent RNA polymerase” (J Med Chem, 2006).

Experiments:
[1] = biological target: T1, Nuclear receptor subfamily 1 group I member 2 (Homo sapiens, UniProt O75469); test: Effect on PXR activity
T1 sequence (O75469 whole entry): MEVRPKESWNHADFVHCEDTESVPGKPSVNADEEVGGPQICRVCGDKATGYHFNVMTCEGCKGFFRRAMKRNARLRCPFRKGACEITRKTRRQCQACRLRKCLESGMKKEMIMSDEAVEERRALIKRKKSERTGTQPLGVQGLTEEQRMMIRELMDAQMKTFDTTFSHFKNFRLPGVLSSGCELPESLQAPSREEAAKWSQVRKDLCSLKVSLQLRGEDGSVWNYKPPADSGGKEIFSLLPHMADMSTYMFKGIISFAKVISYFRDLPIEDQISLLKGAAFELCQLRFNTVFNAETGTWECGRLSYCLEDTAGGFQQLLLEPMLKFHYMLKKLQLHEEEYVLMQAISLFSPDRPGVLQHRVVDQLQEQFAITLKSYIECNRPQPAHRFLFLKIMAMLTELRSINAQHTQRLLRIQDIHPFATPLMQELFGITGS

[2] = Half life in Sprague-Dawley rat at 1.3 mg/kg, iv or 3.4 mg/kg, po; assay type: ADME, organism-based; settings: in vivo
Procedure, shortened: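 Single intravenous or oral doses given to Sprague-Dawley rats. Values are reported as means: Cmax (ng/mL), half-life (min), plasma clearance (mL/min/kg), steady-state volume of distribution (L/kg) and oral bioavailability F (%).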

Hepatitis C virus [3] = test: Protein binding in Huh7 cells using HCV 1b replicon by a replicon cell assay; assay type: functional, organism-based, Hepacivirus hominis; settings: genotype 1b, Huh-7
Procedure, shortened: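 Replicon assay in Huh-7 cells run with α-acid glycoprotein, human serum albumin, or both added to the medium, to assess the effect of plasma protein binding on cellular activity.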

Hepatitis C virus [4] = test: Protein binding in Huh7 cells using HCV 1b replicon by a replicon cell assay in presence of alpha-acid glycoprotein; assay type: functional, organism-based, Hepacivirus hominis; settings: genotype 1b, Huh-7
Hepatitis C virus [5] = test: Protein binding in Huh7 cells using HCV 1b replicon by a replicon cell assay in presence of HSA and alpha-acid glycoprotein; assay type: functional, organism-based, Hepacivirus hominis; settings: genotype 1b, Huh-7
[6] = Clearance in cynomolgus monkey at 0.8 mg/kg, iv or 4.0 mg/kg, po; assay type: ADME, organism-based, Macaca fascicularis; settings: in vivo
Procedure, shortened: (§1)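 Single-dose study, with separate intravenous and oral administrations at the listed mg/kg. Plasma concentrations were followed over time, and mean values were derived for Cmax, T1/2, clearance (mL/min/kg), Vdss (L/kg) and oral bioavailability (%).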

[7] = Half life in cynomolgus monkey at 0.8 mg/kg, iv or 4.0 mg/kg, po; assay type: ADME, organism-based, Macaca fascicularis; settings: in vivo; procedure, shortened: as §1
[8] = Half life in Beagle dog at 0.8 mg/kg, iv or 4.0mg/kg, po; assay type: ADME, organism-based, Canis lupus familiaris; design: dose 0.8 mg/kg; settings: in vivo; procedure, shortened: as §1
[9] = biological target: RNA-directed RNA polymerase (Hepacivirus hominis, UniProt O39930); test: Inhibitory activity against HCV delta 21 NS5B RNA polymerase by SPA assay; design: species or system Hepatitis C virus subtype 1b
RNA-directed RNA polymerase, sequence (O39930 whole entry): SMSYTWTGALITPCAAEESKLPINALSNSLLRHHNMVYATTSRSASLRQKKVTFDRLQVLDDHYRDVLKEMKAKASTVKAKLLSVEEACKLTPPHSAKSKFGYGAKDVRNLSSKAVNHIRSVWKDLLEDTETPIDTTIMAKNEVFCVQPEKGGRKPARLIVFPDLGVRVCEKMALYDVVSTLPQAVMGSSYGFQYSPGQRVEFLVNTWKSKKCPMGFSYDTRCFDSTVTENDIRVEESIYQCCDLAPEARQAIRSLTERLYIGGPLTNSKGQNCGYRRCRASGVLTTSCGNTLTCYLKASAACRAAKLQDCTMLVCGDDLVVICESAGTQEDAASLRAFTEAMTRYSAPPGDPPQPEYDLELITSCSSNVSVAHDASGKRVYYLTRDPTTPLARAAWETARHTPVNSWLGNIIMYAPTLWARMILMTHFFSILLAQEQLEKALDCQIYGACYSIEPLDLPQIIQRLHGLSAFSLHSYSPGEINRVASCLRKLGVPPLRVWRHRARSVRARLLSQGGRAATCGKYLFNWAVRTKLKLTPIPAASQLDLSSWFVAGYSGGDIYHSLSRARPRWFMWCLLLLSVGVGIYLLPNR

Cytochrome P450 2C9 = Cytochrome P450 2C9 (Homo sapiens, UniProt P11712); test: Inhibition of CYP2C9 isozyme; assay type: ADME
Cytochrome P450 2C9, sequence (P11712 whole entry): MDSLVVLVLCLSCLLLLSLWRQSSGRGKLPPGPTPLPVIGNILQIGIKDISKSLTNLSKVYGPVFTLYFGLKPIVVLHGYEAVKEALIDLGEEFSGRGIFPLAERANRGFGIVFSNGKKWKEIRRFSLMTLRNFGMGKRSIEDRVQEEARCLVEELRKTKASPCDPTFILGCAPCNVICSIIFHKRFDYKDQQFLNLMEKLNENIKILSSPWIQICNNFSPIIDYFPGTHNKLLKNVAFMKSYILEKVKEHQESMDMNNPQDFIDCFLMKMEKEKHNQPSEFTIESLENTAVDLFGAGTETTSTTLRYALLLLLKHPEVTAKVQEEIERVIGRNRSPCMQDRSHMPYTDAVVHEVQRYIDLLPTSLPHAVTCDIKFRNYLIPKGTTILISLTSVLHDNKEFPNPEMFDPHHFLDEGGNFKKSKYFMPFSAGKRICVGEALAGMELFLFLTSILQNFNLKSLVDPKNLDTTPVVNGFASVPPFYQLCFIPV

[10] = biological target: RNA-directed RNA polymerase (Hepacivirus hominis) (UniProt O39930); test: Inhibitory activity against HCV 3a NS5B RNA at 10 uM
RNA-directed RNA polymerase (Hepacivirus hominis), sequence (O39930 1-591): as the sequence (O39930 whole entry) above

Compound: O=c1c(C2=Nc3ccccc3S(=O)(=O)N2)c(O)c2cc(F)ccc2n1CCC1CC1
- EC50 [1]: 5.3 µM
- half-life [2]: 182 min
- EC50 (Hepatitis C virus [3]): 38 nM
- EC50 (Hepatitis C virus [4]): 180 nM
- EC50 (Hepatitis C virus [5]): > 20 µM
- clearance [6]: 0.76 mL/min/kg
- half-life [7]: 96.9 min
- half-life [8]: 104 min
- IC50 [9]: 10 nM
- IC50 (Cytochrome P450 2C9): 1000 nM
- inhibition [10]: 60%
